{"source": "paper PMC3609526", "about": "(Diabetes Care, 2013)", "assay": "Euglycemic clamp study: pharmacodynamics by glucose infusion rate", "type": "in vivo, human (type 1 diabetic patients)", "conditions": "for GIR tmax50 (time to reach 50% of maximum GIR) / GIR tmax (time to reach maximum GIR): euglycemic clamp, 12 patients, mean ± SD", "in_short": "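Crossover design with a 5–21 d washout, in fasting C-peptide-negative patients. During a 3–7 h run-in, IV human insulin/glucose held plasma glucose at 5.5 ± 1.1 mmol/L, with insulin tapered off over the last hour. At time 0, a fast-acting insulin analogue was injected into abdominal s.c. fat. Variable 10% glucose then ran for 8 h. Arterialized venous glucose (arm warmed at 55°C) was measured every 5–10 min in duplicate, and GIR AUC was calculated.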", "key": {"[1]": {"conditions": "9 × 2 IU dispersed s.c. boluses"}}, "data": [{"substance": "insulin aspart", "values": [{"measurement": "GIR tmax50 (time to reach 50% of maximum GIR)", "setting": "1 × 18 IU single s.c. bolus", "value": "49 ± 16", "unit": "min"}, {"measurement": "GIR tmax (time to reach maximum GIR)", "setting": "1 × 18 IU single s.c. bolus", "value": "127 ± 93", "unit": "min"}, {"measurement": "GIR tmax50 (time to reach 50% of maximum GIR)", "setting": "[1]", "value": "38 ± 9", "unit": "min"}, {"measurement": "GIR tmax (time to reach maximum GIR)", "setting": "[1]", "value": "68 ± 33", "unit": "min"}, {"measurement": "shortening of time to reach maximum GIR", "setting": "9 × 2 IU vs. 1 × 18 IU", "value": "~50", "unit": "%"}]}]}
